# Data as given in ChEMBL document CHEMBL2177085 (J Med Chem, 2012).
# Tests used:
# MKN-45 [1] = assay: Cytotoxic activity against human MKN45 cells assessed as cell viability at 50 uM incubated for 5 days by MTT assay; type: functional; settings: MKN-45, 120 h, read-out: Activity
# Summary of the method: (§1)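 MTT viability: exponentially growing cells, 10 000 viable cells/well in RPMI plated overnight, then exposed to test compounds for 3 days (HT-29, Molm-14) or 5 days (Mkn-45) at 37 °C, 5% CO2. MTT added for 4 h, then SDS/HCl solubilization overnight and absorbance read at 562 nm. Viability is expressed relative to untreated cells (100%). Triplicate.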
# MOLM-14 [2] = assay: Cytotoxic activity against human MOLM14 cells assessed as cell viability at 10 uM incubated for 3 days by MTT assay; type: functional; settings: MOLM-14, 72 h, read-out: Activity; summary of the method: as §1
# MOLM-14 [3] = assay: Cytotoxic activity against human MOLM14 cells assessed as cell viability at 20 uM incubated for 3 days by MTT assay; type: functional; settings: MOLM-14, 72 h, read-out: Activity; summary of the method: as §1
# [4] = molecular target: Epidermal growth factor receptor (Homo sapiens) (UniProt P00533); assay: Inhibition of EGFR assessed as enzyme residual activity at 10 uM relative to untreated control
# Summary of the method: (§2)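 Residual kinase activity at 10 μM compound, determined by a commercial kinase profiling service (Millipore) across 15 kinases of different classes. Each compound tested in duplicate.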
# MKN-45 [5] = assay: Induction of apoptosis in human MKN45 assessed as accumulation at subG1 phase at 10 uM incubated for 7 days by flow cytometry (reference value: 10.9 +/- 3.2%); type: functional
# [6] = molecular target: T1, Receptor-type tyrosine-protein kinase FLT3 (Homo sapiens, UniProt P36888); assay: Inhibition of FLT3
# T1 sequence (P36888 whole entry): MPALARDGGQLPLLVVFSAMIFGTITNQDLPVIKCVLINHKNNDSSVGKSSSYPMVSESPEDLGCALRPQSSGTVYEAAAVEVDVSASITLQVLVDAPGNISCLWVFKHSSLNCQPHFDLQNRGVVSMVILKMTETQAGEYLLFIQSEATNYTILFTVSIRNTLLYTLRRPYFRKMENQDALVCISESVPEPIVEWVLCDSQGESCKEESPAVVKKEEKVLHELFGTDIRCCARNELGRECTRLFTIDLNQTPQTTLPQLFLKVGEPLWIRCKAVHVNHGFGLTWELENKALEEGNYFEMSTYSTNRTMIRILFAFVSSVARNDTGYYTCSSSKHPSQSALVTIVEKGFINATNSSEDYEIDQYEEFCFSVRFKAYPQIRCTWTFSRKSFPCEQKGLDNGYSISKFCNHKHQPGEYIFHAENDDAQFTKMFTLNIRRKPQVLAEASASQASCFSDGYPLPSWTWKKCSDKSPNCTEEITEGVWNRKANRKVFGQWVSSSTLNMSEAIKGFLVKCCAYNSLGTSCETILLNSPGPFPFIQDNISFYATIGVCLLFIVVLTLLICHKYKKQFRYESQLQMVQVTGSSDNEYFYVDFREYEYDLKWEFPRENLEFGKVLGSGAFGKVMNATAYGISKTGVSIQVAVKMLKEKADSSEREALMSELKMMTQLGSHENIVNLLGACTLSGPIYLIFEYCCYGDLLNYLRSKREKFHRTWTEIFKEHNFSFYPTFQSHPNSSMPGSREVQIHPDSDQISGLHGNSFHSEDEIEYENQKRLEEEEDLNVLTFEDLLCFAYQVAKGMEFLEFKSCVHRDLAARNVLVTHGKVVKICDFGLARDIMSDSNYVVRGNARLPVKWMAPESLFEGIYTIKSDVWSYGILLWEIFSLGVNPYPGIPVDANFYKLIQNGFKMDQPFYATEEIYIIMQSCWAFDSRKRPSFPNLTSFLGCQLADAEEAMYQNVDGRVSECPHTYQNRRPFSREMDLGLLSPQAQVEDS
# Summary of the method: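 Run as an outsourced kinase profiling service (Millipore IC50 Profiler), with the protocol referred to the provider. Gives IC50 values and residual activity at 10 μM test compound. Compounds tested in duplicate.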
# [7] = molecular target: Cyclin-dependent kinase 2/cyclin A (Homo sapiens) (UniProt P24941+P20248+P78396); assay: Inhibition of CDK2/cyclinA assessed as enzyme residual activity at 10 uM relative to untreated control; type: protein-complex assay; summary of the method: as §2
# [8] = molecular target: RAF proto-oncogene serine/threonine-protein kinase (Homo sapiens) (UniProt P04049); assay: Inhibition of c-RAF assessed as enzyme residual activity at 10 uM relative to untreated control; summary of the method: as §2
# HUVEC = assay: Induction of apoptosis in human HUVEC assessed as accumulation at subG1 phase at 0.79 uM incubated for 4 days by flow cytometry (reference value: 15.4 +/- 1.5%); type: functional
# MKN-45 [9] = assay: Induction of apoptosis in human MKN45 assessed as accumulation at subG1 phase at 20 uM incubated for 7 days by flow cytometry (reference value: 10.9 +/- 3.2%); type: functional
# [10] = molecular target: Protein kinase C gamma type (Homo sapiens) (UniProt P05129); assay: Inhibition of PKCgamma assessed as enzyme residual activity at 10 uM relative to untreated control; summary of the method: as §2
# MKN-45 [11] = assay: Cytotoxic activity against human MKN45 cells assessed as cell viability at 0.5 uM incubated for 5 days by MTT assay; type: functional; settings: MKN-45, 120 h, read-out: Activity; summary of the method: as §1
# MKN-45 [12] = assay: Cytotoxic activity against human MKN45 cells assessed as cell viability at 5 uM incubated for 5 days by MTT assay; type: functional; settings: MKN-45, 120 h, read-out: Activity; summary of the method: as §1
# Chain of Epidermal growth factor receptor (Homo sapiens) (P00533 whole entry): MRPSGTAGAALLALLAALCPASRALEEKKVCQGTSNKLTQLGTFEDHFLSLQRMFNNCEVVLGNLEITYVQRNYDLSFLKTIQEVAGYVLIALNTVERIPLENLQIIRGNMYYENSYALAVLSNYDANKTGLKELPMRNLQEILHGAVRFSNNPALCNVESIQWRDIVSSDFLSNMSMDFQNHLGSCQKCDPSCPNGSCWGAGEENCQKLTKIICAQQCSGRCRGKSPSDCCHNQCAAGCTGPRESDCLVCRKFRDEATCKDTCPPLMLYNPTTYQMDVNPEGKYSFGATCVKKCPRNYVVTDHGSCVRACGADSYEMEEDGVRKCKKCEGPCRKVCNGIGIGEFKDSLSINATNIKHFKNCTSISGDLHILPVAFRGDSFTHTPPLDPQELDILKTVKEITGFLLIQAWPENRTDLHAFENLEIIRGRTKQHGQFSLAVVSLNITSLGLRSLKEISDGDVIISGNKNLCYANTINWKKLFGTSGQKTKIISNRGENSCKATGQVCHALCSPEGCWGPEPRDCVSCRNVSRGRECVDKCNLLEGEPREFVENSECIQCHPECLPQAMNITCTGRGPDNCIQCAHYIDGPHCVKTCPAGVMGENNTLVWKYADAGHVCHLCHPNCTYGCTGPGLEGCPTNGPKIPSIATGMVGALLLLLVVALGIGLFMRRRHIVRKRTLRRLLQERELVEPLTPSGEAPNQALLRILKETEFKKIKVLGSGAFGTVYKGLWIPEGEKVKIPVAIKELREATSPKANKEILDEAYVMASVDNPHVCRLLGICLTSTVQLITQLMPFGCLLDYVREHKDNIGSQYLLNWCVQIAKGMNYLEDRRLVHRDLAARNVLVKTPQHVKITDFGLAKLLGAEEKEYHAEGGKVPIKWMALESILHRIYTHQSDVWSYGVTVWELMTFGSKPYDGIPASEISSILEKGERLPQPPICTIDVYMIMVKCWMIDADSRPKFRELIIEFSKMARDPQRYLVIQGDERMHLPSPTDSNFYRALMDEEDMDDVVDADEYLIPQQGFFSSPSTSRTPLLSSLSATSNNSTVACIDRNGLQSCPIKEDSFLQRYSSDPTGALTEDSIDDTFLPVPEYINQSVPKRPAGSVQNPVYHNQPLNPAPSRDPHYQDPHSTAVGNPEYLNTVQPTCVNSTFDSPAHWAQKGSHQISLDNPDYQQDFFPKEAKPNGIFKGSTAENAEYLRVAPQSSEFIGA
# Chain of RAF proto-oncogene serine/threonine-protein kinase (Homo sapiens) (P04049 whole entry): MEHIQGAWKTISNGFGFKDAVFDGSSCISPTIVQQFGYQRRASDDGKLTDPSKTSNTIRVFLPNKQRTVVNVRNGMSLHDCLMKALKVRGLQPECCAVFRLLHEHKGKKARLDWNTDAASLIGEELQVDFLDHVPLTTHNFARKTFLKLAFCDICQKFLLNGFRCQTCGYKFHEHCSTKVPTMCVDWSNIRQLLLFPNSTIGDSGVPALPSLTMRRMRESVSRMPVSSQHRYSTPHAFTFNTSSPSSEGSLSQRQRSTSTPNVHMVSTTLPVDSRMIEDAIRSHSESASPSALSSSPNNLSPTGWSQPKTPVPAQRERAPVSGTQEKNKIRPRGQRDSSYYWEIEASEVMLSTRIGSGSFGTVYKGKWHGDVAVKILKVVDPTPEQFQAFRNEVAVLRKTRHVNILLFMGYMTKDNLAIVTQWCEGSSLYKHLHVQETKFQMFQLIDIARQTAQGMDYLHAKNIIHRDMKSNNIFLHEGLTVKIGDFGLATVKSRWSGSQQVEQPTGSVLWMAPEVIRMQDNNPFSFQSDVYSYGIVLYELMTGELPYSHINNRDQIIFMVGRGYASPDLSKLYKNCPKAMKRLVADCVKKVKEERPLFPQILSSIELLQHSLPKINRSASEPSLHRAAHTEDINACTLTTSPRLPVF
smiles,measurement,setting,value
COc1cc(C2=C(c3c[nH]c4cnccc34)C(=O)NC2=O)cc(OC)c1OC,viability at 50 µM,MKN-45 [1],68.6%
same,viability at 10 µM,MOLM-14 [2],9.35%
same,viability at 20 µM,MOLM-14 [3],5.39%
same,Activity,[4],111%
same,Activity,MKN-45 [5],16.5%
same,IC50,[6],18 nM
same,Activity,[7],88%
same,Activity,[8],117%
same,Activity,HUVEC,48%
same,Activity,MKN-45 [9],28.3%
same,Activity,[10],83%
same,viability at 0.5 µM,MKN-45 [11],99.2%
same,viability at 5 µM,MKN-45 [12],105%
